Experiments:
Human alphaherpesvirus 1 [1] = assay: Antiviral activity against HSV-1 (Herpes simplex virus); assay type: functional
Summary of the method: (§1)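 Disk-diffusion gradient assay. BSC1 (M199) or Vero (RPMI) monolayers with 10% inactivated calf serum are infected to give confluent plaques. They are overlaid with Eagle's/1% agar/5% calf serum. A 5-mm paper disk soaked in compound (5 mg/mL in DMSO) is placed centrally, then 3–4 days at 37 °C, fix and stain. Diameter of the destroyed central zone = toxicity. Plaque-free diameter minus toxic diameter = antiviral activity.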

Vero = assay: Cytotoxicity against BSCL and Vero cells; assay type: functional, Chlorocebus sabaeus; summary of the method: as §1
Semliki Forest virus = assay: Antiviral activity against forest virus; assay type: functional; summary of the method: as §1
Vaccinia virus = assay: Antiviral activity against Vaccinia virus; assay type: functional, Orthopoxvirus vaccinia; design: unit not given here; summary of the method: as §1
Human alphaherpesvirus 1 [2] = assay: Growth inhibition against HSV-1 virus in BSCL cells at the dose of 0.8 ug/mL and 22h time of treatment.; assay type: functional; details: Human alphaherpesvirus 1, BSCL
Summary of the method: (§2)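 HSV-1 grown 22 h in BSC1 cells in the presence of compound after infection at 1 pfu/cell (1 h, 37 °C, wash, medium with 2% calf serum). Virus yield is titred by plaque assay on agar overlay: 4 days at 37 °C, crystal violet stain, plaque count. Reported as % inhibition of virus growth.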

Human alphaherpesvirus 1 [3] = assay: Inhibition of viral DNA synthesis in HSV-1 virus at the dose of 0.8 ug/mL.; assay type: functional
Summary of the method: (§3)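 HSV-1-infected BSC1 cells labelled with [3H]thymidine (2 μCi/mL) from 3 h post-infection and harvested at 22 h. Lysed with 1% SDS and 0.3 mg/mL Pronase for 5 h at 37 °C. DNA banded on CsCl gradient (pH 8.0, 35000 rpm, 20 °C, 48 h). TCA-precipitable radioactivity in viral and cellular DNA peaks is summed and expressed as % of infected untreated culture.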

BSC-1 [4] = assay: Inhibition of cellular DNA synthesis in BSCL cells at the dose of 0.8 ug/mL.; assay type: functional, Cercopithecidae; details: Chlorocebus aethiops; summary of the method: as §3
BSC-1 [5] = assay: Inhibition of cellular DNA synthesis in BSCL cells at the dose of 17.0 ug/mL.; assay type: functional, Cercopithecidae; details: Chlorocebus aethiops; summary of the method: as §3
Human alphaherpesvirus 1 [6] = assay: Growth inhibition against HSV-1 virus in BSCL cells at the dose of 17.0 ug/mL and 22h time of treatment.; assay type: functional; details: Human alphaherpesvirus 1, BSCL; summary of the method: as §2
Human alphaherpesvirus 1 [7] = assay: Inhibition of viral DNA synthesis in HSV-1 virus at the dose of 17.0 ug/mL.; assay type: functional; summary of the method: as §3
Human alphaherpesvirus 1 [8] = assay: Growth inhibition against HSV-1 virus in BSCL cells at the dose of 1.4 ug/mL and 22h time of treatment.; assay type: functional; details: Human alphaherpesvirus 1, BSCL; summary of the method: as §2
Human alphaherpesvirus 1 [9] = assay: Inhibition of viral DNA synthesis in HSV-1 virus at the dose of 1.4 ug/mL.; assay type: functional; summary of the method: as §3
BSC-1 [10] = assay: Inhibition of cellular DNA synthesis in BSCL cells at the dose of 1.4 ug/mL.; assay type: functional, Cercopithecidae; details: Chlorocebus aethiops; summary of the method: as §3

## CC(=O)OCC(OC(C)=O)C(OC(C)=O)C(C=C(C(C)=O)C(C)=O)OC(C)=O (stereo unspecified)
Human alphaherpesvirus 1 [1]
  Antiviral activity: 11 mm
Vero
  Cytotoxicity: 13 mm
Semliki Forest virus
  Antiviral activity: 0 mm
Vaccinia virus
  Antiviral activity: 0

## CC(=O)/C(=C\[C@@H]1O[C@H](c2ccccc2)O[C@@H]2CO[C@@H](c3ccccc3)O[C@@H]12)C(=O)c1ccccc1
Human alphaherpesvirus 1 [1]
  Antiviral activity: 12 mm
Vero
  Cytotoxicity: 14 mm
Semliki Forest virus
  Antiviral activity: 0 mm
Vaccinia virus
  Antiviral activity: 8

## CC(=O)/C(=C\[C@@H]1O[C@H](c2ccccc2)O[C@H](CC(=O)Oc2ccccc2)[C@H]1C(=O)Oc1ccccc1)C(=O)Nc1ccccc1
Human alphaherpesvirus 1 [1]
  Antiviral activity: 2 mm
Vero
  Cytotoxicity: 4 mm
Semliki Forest virus
  Antiviral activity: 0 mm
Vaccinia virus
  Antiviral activity: 9

## CC(=O)OC(C=C(C(C)=O)C(C)=O)C(OC(=O)c1ccccc1)C(COC(=O)c1ccccc1)OC(C)=O (stereo unspecified)
Human alphaherpesvirus 1 [1]
  Antiviral activity: 4 mm
Vero
  Cytotoxicity: 2 mm
Semliki Forest virus
  Antiviral activity: 4 mm
Vaccinia virus
  Antiviral activity: 6

## O=C[C@@H]1O[C@H](c2ccccc2)O[C@@H]2CO[C@@H](c3ccccc3)O[C@@H]12
Human alphaherpesvirus 1 [1]
  Antiviral activity: 8 mm
Vero
  Cytotoxicity: 8 mm
Semliki Forest virus
  Antiviral activity: 6 mm
Vaccinia virus
  Antiviral activity: 12

## O=c1[nH]c(=O)n([C@H]2C[C@H](O)[C@@H](CO)O2)cc1I [IDOXURIDINE]
Human alphaherpesvirus 1 [2]
  inhibition at 0.8 µg/mL: 71.3%
Human alphaherpesvirus 1 [3]
  inhibition at 0.8 µg/mL: 31.1%
BSC-1 [4]
  inhibition at 0.8 µg/mL: 21.5%

## CC(=O)C(=C[C@@H]1O[C@H](c2ccccc2)O[C@@H]2CO[C@@H](c3ccccc3)O[C@@H]12)C(C)=O
BSC-1 [5]
  inhibition at 17 µg/mL: 80.7%
Human alphaherpesvirus 1 [6]
  inhibition at 17 µg/mL: 95.5%
Human alphaherpesvirus 1 [1]
  Antiviral activity: 11 mm
Vero
  Cytotoxicity: 10 mm
Semliki Forest virus
  Antiviral activity: 0 mm
Vaccinia virus
  Antiviral activity: 5
Human alphaherpesvirus 1 [7]
  inhibition at 17 µg/mL: 50.9%

## O=C1OCC/C1=C\[C@@H]1O[C@H](c2ccccc2)O[C@@H]2CO[C@@H](c3ccccc3)O[C@@H]12
Human alphaherpesvirus 1 [1]
  Antiviral activity: 0 mm
Vero
  Cytotoxicity: 3 mm
Semliki Forest virus
  Antiviral activity: 0 mm
Vaccinia virus
  Antiviral activity: 14

## CC(=O)OCC(OC(C)=O)C(OC(C)=O)C(OC(C)=O)C(C=C(C(C)=O)C(C)=O)OC(C)=O (stereo unspecified)
Human alphaherpesvirus 1 [1]
  Antiviral activity: 1 mm
Vero
  Cytotoxicity: 8 mm
Semliki Forest virus
  Antiviral activity: 0 mm
Vaccinia virus
  Antiviral activity: 3

## Nc1ccn([C@@H]2O[C@H](CO)[C@@H](O)[C@@H]2O)c(=O)n1 [CYTARABINE]
Human alphaherpesvirus 1 [8]
  inhibition at 1.4 µg/mL: 93.6%
Human alphaherpesvirus 1 [9]
  inhibition at 1.4 µg/mL: 0%
BSC-1 [10]
  inhibition at 1.4 µg/mL: 38.3%
